Legend:
[1] = test system: SH-SY5Y; experiment: Antisense activity in human SH-SY5Y cells assessed as inhibition of luciferase gene expression at 60 nM after 22 hrs by luminometry in the presence of lipofectamine 2000; assay type: functional
Outline: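 SH-SY5Y cells cotransfected via Lipofectamine 2000 with Renilla (target) and firefly (internal control) luciferase plasmids plus phosphorothioate ASO derivatives at 60 nM, targeting Renilla mRNA site 21-38; scrambled sequences as controls. Read-out: Renilla luciferase inhibition normalized to firefly.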

[2] = test system: SH-SY5Y; experiment: Cellular uptake in human SH-SY5Y cells at 300 nM after 22 hrs by dual leucifearse reporter assay; assay type: ADME, cell-based; conditions: 0.3 µM
Outline: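 Dual-luciferase plasmids (Renilla target, firefly internal control) transfected into SH-SY5Y; after 3 h, medium replaced with fresh medium containing ASO-peptide conjugates (150, 200, 300 nM) without Lipofectamine 2000. Luciferase activities measured 22 h after transfection; knockdown expressed as inhibition of Renilla expression. Phosphorothioate ASO targets Renilla mRNA 21-38 site.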

Drug uptake [2] | Structure (SMILES) | inhibition at 0.06 µM [1]
11% | Cc1cn([C@H]2C[C@H](OP(O)(=S)OC[C@H]3O[C@@H](n4cc(C)c(=O)[nH]c4=O)C[C@@H]3OP(O)(=S)OC[C@H]3O[C@@H](n4cnc5c(=O)[nH]c(N)nc54)[C@H](O)[C@@H]3OP(O)(=S)OC[C@H]3O[C@@H](n4cc(C)c(=O)[nH]c4=O)C[C@@H]3OP(O)(=S)OC[C@H]3O[C@@H](n4cc(C)c(=O)[nH]c4=O)C[C@@H]3OP(O)(=S)OC[C@H]3O[C@@H](n4cc(C)c(=O)[nH]c4=O)C[C@@H]3OP(O)(=S)OC[C@H]3O[C@@H](n4ccc(N)nc4=O)[C@H](O)[C@@H]3OP(O)(=S)OC[C@H]3O[C@@H](n4ccc(N)nc4=O)[C@H](O)[C@@H]3OP(O)(=S)OC[C@H]3O[C@@H](n4cc(C)c(=O)[nH]c4=O)C[C@@H]3OP(O)(=S)OC[C@H]3O[C@@H](n4cc(C)c(=O)[nH]c4=O)C[C@@H]3OP(O)(=S)OC[C@H]3O[C@@H](n4cc(C)c(=O)[nH]c4=O)C[C@@H]3OP(O)(=S)OC[C@H]3O[C@@H](n4cnc5c(=O)[nH]c(N)nc54)[C@H](O)[C@@H]3OP(O)(=S)OC[C@H]3O[C@@H](n4ccc(N)nc4=O)[C@H](O)[C@@H]3O)[C@@H](COP(O)(=S)O[C@H]3[C@@H](O)[C@H](n4ccc(N)nc4=O)O[C@@H]3COP(O)(=S)O[C@H]3C[C@H](n4cc(C)c(=O)[nH]c4=O)O[C@@H]3COP(O)(=S)O[C@H]3[C@@H](O)[C@H](n4cnc5c(=O)[nH]c(N)nc54)O[C@@H]3COP(O)(=S)O[C@H]3[C@@H](O)[C@H](n4cnc5c(=O)[nH]c(N)nc54)O[C@@H]3COP(O)(=S)O[C@H]3[C@@H](O)[C@H](n4cnc5c(N)ncnc54)O[C@@H]3COP(O)(=S)OCCCC(=O)N[C@H](CCCCN)C(=O)N[C@@H](CCCCN)C(=O)NCCCCCCO)O2)c(=O)[nH]c1=O (some centres not stated) | 61%
15% | Cc1cn([C@H]2C[C@H](OP(O)(=S)OC[C@H]3O[C@@H](n4cc(C)c(=O)[nH]c4=O)C[C@@H]3OP(O)(=S)OC[C@H]3O[C@@H](n4cnc5c(=O)[nH]c(N)nc54)[C@H](O)[C@@H]3OP(O)(=S)OC[C@H]3O[C@@H](n4cc(C)c(=O)[nH]c4=O)C[C@@H]3OP(O)(=S)OC[C@H]3O[C@@H](n4cc(C)c(=O)[nH]c4=O)C[C@@H]3OP(O)(=S)OC[C@H]3O[C@@H](n4cc(C)c(=O)[nH]c4=O)C[C@@H]3OP(O)(=S)OC[C@H]3O[C@@H](n4ccc(N)nc4=O)[C@H](O)[C@@H]3OP(O)(=S)OC[C@H]3O[C@@H](n4ccc(N)nc4=O)[C@H](O)[C@@H]3OP(O)(=S)OC[C@H]3O[C@@H](n4cc(C)c(=O)[nH]c4=O)C[C@@H]3OP(O)(=S)OC[C@H]3O[C@@H](n4cc(C)c(=O)[nH]c4=O)C[C@@H]3OP(O)(=S)OC[C@H]3O[C@@H](n4cc(C)c(=O)[nH]c4=O)C[C@@H]3OP(O)(=S)OC[C@H]3O[C@@H](n4cnc5c(=O)[nH]c(N)nc54)[C@H](O)[C@@H]3OP(O)(=S)OC[C@H]3O[C@@H](n4ccc(N)nc4=O)[C@H](O)[C@@H]3O)[C@@H](COP(O)(=S)O[C@H]3[C@@H](O)[C@H](n4ccc(N)nc4=O)O[C@@H]3COP(O)(=S)O[C@H]3C[C@H](n4cc(C)c(=O)[nH]c4=O)O[C@@H]3COP(O)(=S)O[C@H]3[C@@H](O)[C@H](n4cnc5c(=O)[nH]c(N)nc54)O[C@@H]3COP(O)(=S)O[C@H]3[C@@H](O)[C@H](n4cnc5c(=O)[nH]c(N)nc54)O[C@@H]3COP(O)(=S)O[C@H]3[C@@H](O)[C@H](n4cnc5c(N)ncnc54)O[C@@H]3COP(O)(=S)OCCCC(=O)N[C@H](CCCCN)C(=O)N[C@@H](CCCCN)C(=O)N[C@H](CCCCN)C(=O)N[C@@H](CCCCN)C(=O)NCCCCCCO)O2)c(=O)[nH]c1=O (some centres not stated) | 57%
 | CCCCCCCCNC(=O)NCCCC[C@@H](NC(=O)CCCOP(O)(=S)OC[C@H]1O[C@@H](n2cnc3c(N)ncnc32)[C@H](O)[C@@H]1OP(O)(=S)OC[C@H]1O[C@@H](n2cnc3c(=O)[nH]c(N)nc32)[C@H](O)[C@@H]1OP(O)(=S)OC[C@H]1O[C@@H](n2cnc3c(=O)[nH]c(N)nc32)[C@H](O)[C@@H]1OP(O)(=S)OC[C@H]1O[C@@H](n2cc(C)c(=O)[nH]c2=O)C[C@@H]1OP(O)(=S)OC[C@H]1O[C@@H](n2ccc(N)nc2=O)[C@H](O)[C@@H]1OP(O)(=S)OC[C@H]1O[C@@H](n2cc(C)c(=O)[nH]c2=O)C[C@@H]1OP(O)(=S)OC[C@H]1O[C@@H](n2cc(C)c(=O)[nH]c2=O)C[C@@H]1OP(O)(=S)OC[C@H]1O[C@@H](n2cnc3c(=O)[nH]c(N)nc32)[C@H](O)[C@@H]1OP(O)(=S)OC[C@H]1O[C@@H](n2cc(C)c(=O)[nH]c2=O)C[C@@H]1OP(O)(=S)OC[C@H]1O[C@@H](n2cc(C)c(=O)[nH]c2=O)C[C@@H]1OP(O)(=S)OC[C@H]1O[C@@H](n2cc(C)c(=O)[nH]c2=O)C[C@@H]1OP(O)(=S)OC[C@H]1O[C@@H](n2ccc(N)nc2=O)[C@H](O)[C@@H]1OP(O)(=S)OC[C@H]1O[C@@H](n2ccc(N)nc2=O)[C@H](O)[C@@H]1OP(O)(=S)OC[C@H]1O[C@@H](n2cc(C)c(=O)[nH]c2=O)C[C@@H]1OP(O)(=S)OC[C@H]1O[C@@H](n2cc(C)c(=O)[nH]c2=O)C[C@@H]1OP(O)(=S)OC[C@H]1O[C@@H](n2cc(C)c(=O)[nH]c2=O)C[C@@H]1OP(O)(=S)OC[C@H]1O[C@@H](n2cnc3c(=O)[nH]c(N)nc32)[C@H](O)[C@@H]1OP(O)(=S)OC[C@H]1O[C@@H](n2ccc(N)nc2=O)[C@H](O)[C@@H]1O)C(=O)NCCCCCCO (some centres not stated) | 55%
 | CCCCCCCCc1ccc(NC(=O)NCCCC[C@@H](NC(=O)CCCOP(O)(=S)OC[C@H]2O[C@@H](n3cnc4c(N)ncnc43)[C@H](O)[C@@H]2OP(O)(=S)OC[C@H]2O[C@@H](n3cnc4c(=O)[nH]c(N)nc43)[C@H](O)[C@@H]2OP(O)(=S)OC[C@H]2O[C@@H](n3cnc4c(=O)[nH]c(N)nc43)[C@H](O)[C@@H]2OP(O)(=S)OC[C@H]2O[C@@H](n3cc(C)c(=O)[nH]c3=O)C[C@@H]2OP(O)(=S)OC[C@H]2O[C@@H](n3ccc(N)nc3=O)[C@H](O)[C@@H]2OP(O)(=S)OC[C@H]2O[C@@H](n3cc(C)c(=O)[nH]c3=O)C[C@@H]2OP(O)(=S)OC[C@H]2O[C@@H](n3cc(C)c(=O)[nH]c3=O)C[C@@H]2OP(O)(=S)OC[C@H]2O[C@@H](n3cnc4c(=O)[nH]c(N)nc43)[C@H](O)[C@@H]2OP(O)(=S)OC[C@H]2O[C@@H](n3cc(C)c(=O)[nH]c3=O)C[C@@H]2OP(O)(=S)OC[C@H]2O[C@@H](n3cc(C)c(=O)[nH]c3=O)C[C@@H]2OP(O)(=S)OC[C@H]2O[C@@H](n3cc(C)c(=O)[nH]c3=O)C[C@@H]2OP(O)(=S)OC[C@H]2O[C@@H](n3ccc(N)nc3=O)[C@H](O)[C@@H]2OP(O)(=S)OC[C@H]2O[C@@H](n3ccc(N)nc3=O)[C@H](O)[C@@H]2OP(O)(=S)OC[C@H]2O[C@@H](n3cc(C)c(=O)[nH]c3=O)C[C@@H]2OP(O)(=S)OC[C@H]2O[C@@H](n3cc(C)c(=O)[nH]c3=O)C[C@@H]2OP(O)(=S)OC[C@H]2O[C@@H](n3cc(C)c(=O)[nH]c3=O)C[C@@H]2OP(O)(=S)OC[C@H]2O[C@@H](n3cnc4c(=O)[nH]c(N)nc43)[C@H](O)[C@@H]2OP(O)(=S)OC[C@H]2O[C@@H](n3ccc(N)nc3=O)[C@H](O)[C@@H]2O)C(=O)NCCCCCCO)cc1 (some centres not stated) | 8%
 | Cc1cn([C@H]2C[C@H](OP(O)(=S)OC[C@H]3O[C@@H](n4cc(C)c(=O)[nH]c4=O)C[C@@H]3OP(O)(=S)OC[C@H]3O[C@@H](n4cnc5c(=O)[nH]c(N)nc54)[C@H](O)[C@@H]3OP(O)(=S)OC[C@H]3O[C@@H](n4cc(C)c(=O)[nH]c4=O)C[C@@H]3OP(O)(=S)OC[C@H]3O[C@@H](n4cc(C)c(=O)[nH]c4=O)C[C@@H]3OP(O)(=S)OC[C@H]3O[C@@H](n4cc(C)c(=O)[nH]c4=O)C[C@@H]3OP(O)(=S)OC[C@H]3O[C@@H](n4ccc(N)nc4=O)[C@H](O)[C@@H]3OP(O)(=S)OC[C@H]3O[C@@H](n4ccc(N)nc4=O)[C@H](O)[C@@H]3OP(O)(=S)OC[C@H]3O[C@@H](n4cc(C)c(=O)[nH]c4=O)C[C@@H]3OP(O)(=S)OC[C@H]3O[C@@H](n4cc(C)c(=O)[nH]c4=O)C[C@@H]3OP(O)(=S)OC[C@H]3O[C@@H](n4cc(C)c(=O)[nH]c4=O)C[C@@H]3OP(O)(=S)OC[C@H]3O[C@@H](n4cnc5c(=O)[nH]c(N)nc54)[C@H](O)[C@@H]3OP(O)(=S)OC[C@H]3O[C@@H](n4ccc(N)nc4=O)[C@H](O)[C@@H]3O)[C@@H](COP(O)(=S)O[C@H]3[C@@H](O)[C@H](n4ccc(N)nc4=O)O[C@@H]3COP(O)(=S)O[C@H]3C[C@H](n4cc(C)c(=O)[nH]c4=O)O[C@@H]3COP(O)(=S)O[C@H]3[C@@H](O)[C@H](n4cnc5c(=O)[nH]c(N)nc54)O[C@@H]3COP(O)(=S)O[C@H]3[C@@H](O)[C@H](n4cnc5c(=O)[nH]c(N)nc54)O[C@@H]3COP(O)(=S)O[C@H]3[C@@H](O)[C@H](n4cnc5c(N)ncnc54)O[C@@H]3COP(O)(=S)OCCCC(=O)NCCCCCCO)O2)c(=O)[nH]c1=O (some centres not stated) | 69%
